ChEMBL document CHEMBL2169780, “Design and synthesis of neuroprotective methylthiazoles and modification as NO-chimeras for neurodegenerative therapy” (J Med Chem, 2012)
Calls of active or inactive are those of the source. The rule behind the calls is not given here.

What was measured:
[1] = Neuroprotective activity against oxygen-glucose deprivation-induced toxicity in Sprague-Dawley rat primary cortical neurons at 50 uM […] measured after 24 hrs by MTT assay relative to clomethiazole; format: functional, Cerebral cortex neuron
[2] = Chemical stability of the compound in phosphate buffer at pH 7.4 after 5 days by HPLC-UV analysis; format: physicochemical; conditions: pH 7.4, 120 h
Summary of the method: (§1)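 10 µM compound plus 10 µM internal standard in 100 mM phosphate buffer, pH 7.4, 2% DMSO final, held at room temperature in the autosampler. Repeated HPLC injections with UV detection at 254 nm and a C18 gradient. Parent-to-standard peak-area ratio divided by the time-zero value gives % remaining.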

Mus musculus = test: Procognitive activity in C57BL/6 mouse assessed as reversal of scopolamine-induced memory deficit at 4.5 umol/kg, ip administered 10 mins post scopolamine-challenge and 20 mins prior to training measured after 24 hrs by step-through passive avoidance test; format: functional, organism-based
Summary of the method: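 Male C57BL/6 mice, 8–10 weeks. Scopolamine 1.0 mg/kg i.p. given 30 min before training; drug at 4.5 µmol/kg i.p. given 20 min before training. At 24 h after training, latency to enter the dark compartment was recorded without shock. One-way ANOVA with Bonferroni test.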

Hippocampus = test: Neuroprotective activity against amyloid beta-induced long term potentiation impairment in human APP […] mutant and PS1 M146L mutant transgenic mouse hippocampal slice at 100 uM incubated for 5 mins by field excitatory post-synaptic potential analysis; format: functional, tissue-based
Summary of the method: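 APP/PS1 (line 6.2) hippocampal slices, 400 µm, kept at 29°C in oxygenated saline. CA1 fEPSPs recorded in stratum radiatum after a 15 min baseline at about 35% of maximal response. Compound at 100 µM perfused 5 min before theta-burst tetanus of the Schaffer collaterals. LTP analysed at 50–80 min by two-way ANOVA.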

[3] = Half life of the compound in phosphate buffer at pH 7.4 by HPLC-UV analysis; format: physicochemical; summary of the method: as §1
Cerebral cortex neuron [4] = test: Activation of Gamma-aminobutyric acid type-A receptor in Sprague-Dawley rat primary cortical neurons assessed as inhibition of glutamate-induced cytotoxicity at 50 uM incubated for 1 hr prior to glutamate-challenge measured after 24 hrs by MTT assay in presence of picrotoxin; format: cell-based
Cerebral cortex neuron [5] = test: Activation of Gamma-aminobutyric acid type-A receptor in Sprague-Dawley rat primary cortical neurons assessed as inhibition of glutamate-induced cytotoxicity at 50 uM […] measured after 24 hrs by MTT assay; format: cell-based
Brain [6] = test: Drug uptake in C57BL/6 mouse brain assessed as beta-Phenyl-4-methyl-5-thiazoleethanol level at 4.5 umol/kg, ip after 20 mins; format: ADME, organism-based; conditions: in vivo
Summary of the method: (§2)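 Male C57BL/6 mice, 8–10 weeks, dosed i.p. at 4.5 µmol/kg, four per drug. Brains taken 20 min later and extracted in cold acetonitrile/MeOH (1:1) with internal standard. Parent and metabolite quantified by LC-MS/MS in MRM mode against brain-matrix calibration of 1–100 ng/mL. Mean ± SEM, n=4.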

[7] = Drug uptake in C57BL/6 mouse brain at 4.5 umol/kg, ip after 20 mins; format: ADME, organism-based; conditions: read-out: Drug uptake; summary of the method: as §2
[8] = Neuroprotective activity against oxygen-glucose deprivation-induced toxicity in Sprague-Dawley rat primary cortical neurons assessed as increase in cell survival at 50 uM […] measured after 24 hrs by MTT assay relative to vehicle-treated control; format: functional, Cerebral cortex neuron
Brain [9] = test: Drug uptake in C57BL/6 mouse brain assessed as [1-[beta-(4-Methyl-5-thiazolyl)ethanol]-4-(3-pyridinyl)]-1H-1,2,3-triazole level at 4.5 umol/kg, ip after 20 mins; format: ADME, organism-based; conditions: in vivo; summary of the method: as §2

## Cc1ncsc1C(O)c1ccccc1 (centres undefined)
[1]
  Activity: 94%

## Cc1ncsc1CCO
[1]
  Activity: 14.11%

## Cc1ncsc1C(NC(=O)C1(CO[N+](=O)[O-])CC1)c1ccccc1 (centres undefined)
[2]
  Stability: Stable

## Cc1ncsc1C(CO)n1nncc1-c1cccnc1 (centres undefined)
[1]
  Activity: 92.9%

## Cc1ncsc1C(c1ccccc1)n1cc(-c2cccnc2)nn1 (centres undefined)
[1]
  Activity: 108%

## Cc1ncsc1C(NC(=O)OCC1(CO[N+](=O)[O-])CC1)c1ccccc1 (centres undefined)
Mus musculus
  Activity: Active
Hippocampus
  Activity: inactive
[3]
  half-life: 50 h

## Cc1ncsc1C(c1ccc(F)cc1)n1cc(-c2cccnc2)nn1 (centres undefined)
[1]
  Activity: 87.2%

## NCc1cc(O)no1
Cerebral cortex neuron [4]
  Activity: inactive
Cerebral cortex neuron [5]
  Activity: Active

## Cc1ncsc1C(c1ccccc1)n1cc(-c2cncc(O)c2)nn1 (centres undefined)
[1]
  Activity: 104%

## Cc1ncsc1C(O)c1ccc(Cl)cc1 (centres undefined)
[1]
  Activity: 25%

## Cc1ncsc1C(CO[N+](=O)[O-])c1ccccc1 (centres undefined)
Brain [6]
  Drug uptake: 9.5 ng/mL
[7]
  concentration at 20 min: 0.0095 µg/mL
Mus musculus
  Activity: Active
Hippocampus
  Activity: Active
[2]
  Stability: Stable

## Cc1ncsc1C(CO)c1ccc(F)cc1 (centres undefined)
[1]
  Activity: 98.9%

## Cc1ncsc1C(OCCOCCO)c1ccccc1 (centres undefined)
Cerebral cortex neuron [4]
  Activity: inactive
Cerebral cortex neuron [5]
  Activity: Active
[1]
  Activity: 114.1%

## Cc1ncsc1C(CO)n1cc(-c2cccnc2)nn1 (centres undefined)
Cerebral cortex neuron [4]
  Activity: inactive
Cerebral cortex neuron [5]
  Activity: Active
[7]
  concentration at 20 min: 0.0564 µg/mL
[1]
  Activity: 107.3%

## Cc1ncsc1CCn1cc(-c2ccccc2)nn1
[1]
  Activity: 53.9%

## Cc1ncsc1C(c1ccccc1)n1cc(Cc2ccccc2)nn1 (centres undefined)
[1]
  Activity: 88.3%

## Cc1ncsc1C(c1ccccc1)n1cc(-c2ccccc2)nn1 (centres undefined)
[1]
  Activity: 57.6%

## Cc1ncsc1C(c1ccccc1)n1ccnn1 (centres undefined)
[1]
  Activity: 58.1%

## Cc1ncsc1C(O)c1ccc(F)cc1 (centres undefined)
[1]
  Activity: 36.8%

## Cc1ncsc1C(CO[N+](=O)[O-])n1nncc1-c1cccnc1 (centres undefined)
Mus musculus
  Activity: Active
[2]
  Stability: Stable

## Cc1ncsc1C(c1ccccc1)n1cc(-c2ccccn2)nn1 (centres undefined)
[1]
  Activity: 50.9%

## Cc1ncsc1CCCl [CLOMETHIAZOLE]
Hippocampus
  Activity: inactive
[8]
  Activity: 30%

## Cc1ncsc1C(c1ccccc1)n1cc(-c2ccsc2)nn1 (centres undefined)
[1]
  Activity: 62%

## Cc1ccc2c(c1)c1c(n2CCc2scnc2C)CCN(C)C1
[1]
  Activity: 15.4%

## Cc1ncsc1C(OC(=O)C1(C)CC1)c1ccccc1 (centres undefined)
[3]
  half-life: 6.33 h

## Cc1ncsc1C(O)Cc1ccccc1 (centres undefined)
[1]
  Activity: 102%

## COC(c1ccccc1)c1scnc1C (centres undefined)
[1]
  Activity: 110.2%

## Cc1ncsc1C(Cc1ccccc1)O[N+](=O)[O-] (centres undefined)
[2]
  Stability: Stable

## Cc1ncsc1C(c1ccccc1)n1cc(-c2cncn2C)nn1 (centres undefined)
[1]
  Activity: 93.9%

## Cc1ncsc1CCn1cc(-c2cccnc2)nn1
Cerebral cortex neuron [4]
  Activity: inactive
[1]
  Activity: 99.6%

## Cc1ncsc1C(CO)c1ccc(-c2cccnc2)cc1 (centres undefined)
[1]
  Activity: 25%

## Cc1ncsc1C(OC(=O)C1(CO[N+](=O)[O-])CC1)c1ccccc1 (centres undefined)
[3]
  half-life: 0.578 h

## Cc1ncsc1C(OCCOCCO[N+](=O)[O-])c1ccccc1 (centres undefined)
Mus musculus
  Activity: Active
[2]
  Stability: Stable

## Cc1ncsc1C(c1ccccc1)n1cc(-c2ccncc2)nn1 (centres undefined)
[1]
  Activity: 90.2%

## Cc1ncsc1C(CO)c1ccccc1 (centres undefined)
Cerebral cortex neuron [4]
  Activity: inactive
Cerebral cortex neuron [5]
  Activity: Active
[7]
  concentration at 20 min: 0.0329 µg/mL
[1]
  Activity: 99.6%

## Cc1ncsc1CCn1ccnn1
[1]
  Activity: 51.5%

## Cc1ncsc1C(CO[N+](=O)[O-])c1ccc(F)cc1 (centres undefined)
Mus musculus
  Activity: Active
[2]
  Stability: Stable

## Cc1ncsc1C(CO[N+](=O)[O-])n1cc(-c2cccnc2)nn1 (centres undefined)
Brain [9]
  Drug uptake: 76.6 ng/mL
[7]
  concentration at 20 min: 0.0021 µg/mL
Mus musculus
  Activity: Active
[2]
  Stability: Stable

## Cc1ncsc1C(NC(=O)OCCCCO[N+](=O)[O-])c1ccccc1 (centres undefined)
Mus musculus
  Activity: Active
[2]
  Stability: Stable

## Cc1ncsc1C(O)Cc1ccc(F)cc1 (centres undefined)
[1]
  Activity: 101%
